How the values were obtained:
[1] = system: Human immunodeficiency virus 1; test: Antiviral activity in HIV-1 infected H9 cells; format: functional; details: Human immunodeficiency virus 1, H9; read-out: ED50 (the source's name)
Method in brief: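 H9 cells infected with HIV-1 IIIB at MOI about 0.005, spun down (200g, 10 min), resuspended at 8 × 10^5 cells/mL in RPMI Complete and mixed with compound; final DMSO 0.1%, triplicate per concentration. After 5 days at 37 °C in 5% CO2, supernatant p24 antigen was measured by ELISA. ED50 is the drug amount that reduces p24 by 50% versus DMSO drug-free controls.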

[2] = target: Human immunodeficiency virus type 1 protease (Human immunodeficiency virus 1, UniProt Q72874); test: Binding affinity against HIV-1 protease
[3] = Median cell culture toxic dose was evaluated against H9 cell line; format: ADME, cell-based; details: human, H9 cells; read-out: CCTD50

Ki [2] [nM] | Structure (SMILES) | EC50 [1] [nM] | CC50 [3] [nM]
6.2 | O=c1c2c(oc(O)c1C(c1cccc(NS(=O)(=O)c3ccc(Cl)cc3Cl)c1)C1CC1)CCCCCC2 (configuration not stated) | – | > 30000
0.8 | O=c1c2c(oc(O)c1C(c1cccc(NS(=O)(=O)c3ncccn3)c1)C1CC1)CCCCCC2 (configuration not stated) | 1700 | > 30000
2.1 | O=c1c2c(oc(O)c1C(c1cccc(NS(=O)(=O)c3ccc(Br)cc3)c1)C1CC1)CCCCCC2 (configuration not stated) | 3200 | > 30000
7.6 | O=c1c2c(oc(O)c1C(c1cccc(NS(=O)(=O)c3cccc(Cl)c3Cl)c1)C1CC1)CCCCCC2 (configuration not stated) | > 3000 | > 30000
15 | O=c1c2c(oc(O)c1C(c1ccccc1)C1CC1)CCCCCC2 (configuration not stated) | – | –
1.9 | O=c1c2c(oc(O)c1C(c1cccc(NS(=O)(=O)c3cccc4cccnc34)c1)C1CC1)CCCCCC2 (configuration not stated) | 1400 | 82000
– | O=c1c2c(oc(O)c1[C@H](c1cccc(NS(=O)(=O)c3ccccc3)c1)C1CC1)CCCCCC2 | 2600 | > 30000
10 | CCS(=O)(=O)Nc1cccc(C(c2c(O)c3c(oc2=O)CCCCCC3)C2CC2)c1 (configuration not stated) | – | –
21 | O=c1c2c(oc(O)c1C(c1cccc(NS(=O)(=O)c3ccccc3C(F)(F)F)c1)C1CC1)CCCCCC2 (configuration not stated) | – | > 30000
3.6 | O=c1c2c(oc(O)c1C(c1cccc(NS(=O)(=O)C3CCCCC3)c1)C1CC1)CCCCCC2 (configuration not stated) | – | –
1 | N#Cc1ccc(S(=O)(=O)Nc2cccc(C(c3c(O)oc4c(c3=O)CCCCCC4)C3CC3)c2)nc1 (configuration not stated) | 900 | > 30000
> 200 | Cc1cccc(C)c1S(=O)(=O)Nc1cccc(C(c2c(O)c3c(oc2=O)CCCCCC3)C2CC2)c1 (configuration not stated) | – | > 30000
0.8 | CCC(c1ccccc1)c1c(O)c2ccccc2oc1=O (configuration not stated) [PHENPROCOUMON] | – | –
4.1 | O=c1c2c(oc(O)c1C(c1cccc(NS(=O)(=O)c3ccc(Cl)c(Cl)c3)c1)C1CC1)CCCCCC2 (configuration not stated) | 3400 | > 30000
36 | O=c1c2c(oc(O)c1C(c1cccc(S(=O)(=O)Nc3ccccc3)c1)C1CC1)CCCCCC2 (configuration not stated) | – | –
2.7 | O=c1c2c(oc(O)c1C(c1cccc(NS(=O)(=O)c3ccc([N+](=O)[O-])cc3)c1)C1CC1)CCCCCC2 (configuration not stated) | 3100 | > 30000
2.5 | O=c1c2c(oc(O)c1C(c1cccc(NS(=O)(=O)c3ccc(Cl)cc3)c1)C1CC1)CCCCCC2 (configuration not stated) | 2000 | > 30000
0.2 | O=c1c2c(oc(O)c1C(c1cccc(NS(=O)(=O)c3cnccn3)c1)C1CC1)CCCCCC2 (configuration not stated) | 2000 | > 30000
4 | O=c1c2c(oc(O)c1C(c1cccc(NS(=O)(=O)c3ccc(OC(F)(F)F)cc3)c1)C1CC1)CCCCCC2 (configuration not stated) | 3400 | > 30000

Ki [2] [nM] | Structure (SMILES) | EC50 [1] [nM] | CC50 [3] [nM]
4 | CCCS(=O)(=O)Nc1cccc(C(c2c(O)c3c(oc2=O)CCCCCC3)C2CC2)c1 (configuration not stated) | – | –
7.4 | N#Cc1ccccc1S(=O)(=O)Nc1cccc(C(c2c(O)oc3c(c2=O)CCCCCC3)C2CC2)c1 (configuration not stated) | > 10000 | > 30000
1.6 | O=c1c2c(oc(O)c1C(c1cccc(NS(=O)(=O)c3cscn3)c1)C1CC1)CCCCCC2 (configuration not stated) | > 3000 | > 30000
13 | O=c1c2c(oc(O)c1C(c1cccc(NS(=O)(=O)Cc3ccccc3)c1)C1CC1)CCCCCC2 (configuration not stated) | – | –
3.1 | O=c1c2c(oc(O)c1C(c1cccc(NS(=O)(=O)c3ccc(I)cc3)c1)C1CC1)CCCCCC2 (configuration not stated) | 5300 | > 30000
> 200 | C=CS(=O)(=O)Nc1cccc(C(c2c(O)oc3c(c2=O)CCCCC3)C2CC2)c1 (configuration not stated) | – | –
3.9 | O=c1c2c(oc(O)c1C(c1cccc(NS(=O)(=O)CCc3ccccc3)c1)C1CC1)CCCCCC2 (configuration not stated) | – | –
> 200 | O=c1c2c(oc(O)c1C(c1cccc(NS(=O)(=O)c3c(Cl)cccc3Cl)c1)C1CC1)CCCCCC2 (configuration not stated) | – | > 30000
– | CC(C)(C)OC(=O)NCCC(=O)Nc1cccc(C(c2c(O)c3c(oc2=O)CCCCCC3)C2CC2)c1 (configuration not stated) | 33000 | –
– | O=c1c2c(oc(O)c1[C@@H](c1cccc(NS(=O)(=O)c3ccccc3)c1)C1CC1)CCCCCC2 | > 10000 | > 30000
– | O=c1c2c(oc(O)c1C(c1cccc(NS(=O)(=O)c3ccccc3)c1)C1CC1)CCCCCC2 (configuration not stated) | 5500 | > 30000
120 | CS(=O)(=O)Nc1cccc(C(c2c(O)c3c(oc2=O)CCCCC3)C2CC2)c1 (configuration not stated) | – | –
– | CC(C)C(c1cccc(NS(=O)(=O)c2cccnc2)c1)c1c(O)c2c(oc1=O)CCCCCC2 (configuration not stated) | > 10000 | > 30000
9.3 | O=c1c2c(oc(O)c1C(c1cccc(NS(=O)(=O)c3ccccc3Cl)c1)C1CC1)CCCCCC2 (configuration not stated) | – | > 30000
6 | CCCCCCCCS(=O)(=O)Nc1cccc(C(c2c(O)c3c(oc2=O)CCCCCC3)C2CC2)c1 (configuration not stated) | – | –
47 | O=c1c2c(oc(O)c1C(c1cccc(NS(=O)(=O)c3ccc(C(F)(F)F)c(C(F)(F)F)c3)c1)C1CC1)CCCCCC2 (configuration not stated) | – | > 30000
3 | O=c1c2c(oc(O)c1C(c1cccc(NS(=O)(=O)/C=C/c3ccccc3)c1)C1CC1)CCCCCC2 (configuration not stated) | – | –
74 | O=c1c2c(oc(O)c1C(c1cccc(NS(=O)(=O)c3cc(Cl)ccc3Cl)c1)C1CC1)CCCCCC2 (configuration not stated) | – | > 30000
18 | C=CS(=O)(=O)Nc1cccc(C(c2c(O)oc3c(c2=O)CCCCCC3)C2CC2)c1 (configuration not stated) | – | –

Structure (SMILES) | Ki [2] [nM] | EC50 [1] [nM] | CC50 [3] [nM]
CCCC(c1cccc(NS(=O)(=O)c2cccc3cccnc23)c1)c1c(O)c2c(oc1=O)CCCCCC2 (configuration not stated) | 2.1 | > 3000 | > 30000
CC(C)CC(c1cccc(NS(=O)(=O)c2cccnc2)c1)c1c(O)c2c(oc1=O)CCCCCC2 (configuration not stated) | 9.3 | > 10000 | > 30000
CCCCS(=O)(=O)Nc1cccc(C(c2c(O)c3c(oc2=O)CCCCCC3)C2CC2)c1 (configuration not stated) | 4.6 | – | –
COc1ccc(S(=O)(=O)Nc2cccc(C(c3c(O)c4c(oc3=O)CCCCCC4)C3CC3)c2)cc1OC (configuration not stated) | 6.8 | 4100 | > 30000
CC(C)S(=O)(=O)Nc1cccc(C(c2c(O)c3c(oc2=O)CCCCCC3)C2CC2)c1 (configuration not stated) | 33 | – | –
CCC(c1cccc(NS(=O)(=O)c2ccc(C#N)cc2)c1)c1c(O)c2c(oc1=O)CCCCCC2 (configuration not stated) | 3.1 | 3300 | > 30000
CC(C)C(c1cccc(NS(=O)(=O)c2ccc(Cl)cc2)c1)c1c(O)c2c(oc1=O)CCCCCC2 (configuration not stated) | 18 | > 10000 | > 30000
CC(C)C(c1cccc(NS(=O)(=O)c2cccc3cccnc23)c1)c1c(O)c2c(oc1=O)CCCCCC2 (configuration not stated) | 4.2 | > 10000 | > 30000
CN(C)c1ccc(S(=O)(=O)Nc2cccc(C(c3c(O)c4c(oc3=O)CCCCCC4)C3CC3)c2)cc1 (configuration not stated) | 2.8 | 8700 | > 30000
O=C(O)c1cccc(S(=O)(=O)Nc2cccc(C(c3c(O)c4c(oc3=O)CCCCCC4)C3CC3)c2)c1 (configuration not stated) | 4.5 | > 10000 | > 30000
O=C(O)c1ccc(S(=O)(=O)Nc2cccc(C(c3c(O)c4c(oc3=O)CCCCCC4)C3CC3)c2)cc1 (configuration not stated) | 11 | > 10000 | > 30000
CC(C)C(c1cccc(NS(=O)(=O)c2ccc(C#N)cc2)c1)c1c(O)c2c(oc1=O)CCCCCC2 (configuration not stated) | 5.9 | > 10000 | > 30000
Cc1cccc(S(=O)(=O)Nc2cccc(C(c3c(O)c4c(oc3=O)CCCCCC4)C3CC3)c2)c1 (configuration not stated) | 5.3 | 4000 | > 30000
CC(C)CC(c1cccc(NS(=O)(=O)c2cn(C)cn2)c1)c1c(O)c2c(oc1=O)CCCCCC2 (configuration not stated) | 0.086 | 1300 | > 30000
Nc1cccc(S(=O)(=O)Nc2cccc(C(c3c(O)c4c(oc3=O)CCCCCC4)C3CC3)c2)c1 (configuration not stated) | 2.3 | 6300 | > 30000
CCCCC(c1cccc(NS(=O)(=O)c2ccc(F)cc2)c1)c1c(O)c2c(oc1=O)CCCCCC2 (configuration not stated) | 6.1 | > 10000 | > 30000
CC(C)(C)c1ccc(S(=O)(=O)Nc2cccc(C(c3c(O)c4c(oc3=O)CCCCCC4)C3CC3)c2)cc1 (configuration not stated) | 32 | > 10000 | > 30000
CC(C)CC(c1cccc(NS(=O)(=O)c2ccc(C#N)cc2)c1)c1c(O)c2c(oc1=O)CCCCCC2 (configuration not stated) | 1.5 | 6100 | > 30000
CC(C)C(c1cccc(NS(=O)(=O)c2ccc(F)cc2)c1)c1c(O)c2c(oc1=O)CCCCCC2 (configuration not stated) | 11 | > 10000 | > 30000
COC(=O)c1cccc(S(=O)(=O)Nc2cccc(C(c3c(O)c4c(oc3=O)CCCCCC4)C3CC3)c2)c1 (configuration not stated) | 1.4 | 2600 | > 30000
CS(=O)(=O)Nc1cccc(C(c2c(O)c3c(oc2=O)CCCCCC3)C2CC2)c1 (configuration not stated) | 11 | – | –
CCCCOc1ccc(S(=O)(=O)Nc2cccc(C(c3c(O)c4c(oc3=O)CCCCCC4)C3CC3)c2)cc1 (configuration not stated) | 18 | – | > 30000
Cc1ccccc1S(=O)(=O)Nc1cccc(C(c2c(O)c3c(oc2=O)CCCCCC3)C2CC2)c1 (configuration not stated) | 9.3 | – | > 30000
CC(C)c1ccc(S(=O)(=O)Nc2cccc(C(c3c(O)c4c(oc3=O)CCCCCC4)C3CC3)c2)cc1 (configuration not stated) | 13 | – | > 30000
CCCc1ccc(S(=O)(=O)Nc2cccc(C(c3c(O)c4c(oc3=O)CCCCCC4)C3CC3)c2)cc1 (configuration not stated) | 11 | – | > 30000
CCc1ccc(S(=O)(=O)Nc2cccc(C(c3c(O)c4c(oc3=O)CCCCCC4)C3CC3)c2)cc1 (configuration not stated) | 5 | – | > 30000
CCS(=O)(=O)Nc1cccc(C(c2c(O)c3c(oc2=O)CCCCC3)C2CC2)c1 (configuration not stated) | 63 | – | –
Nc1ccc(S(=O)(=O)Nc2cccc(C(c3c(O)c4c(oc3=O)CCCCCC4)C3CC3)c2)cc1 (configuration not stated) | 6.9 | – | > 30000
Cn1cnc(S(=O)(=O)Nc2cccc([C@H](c3c(O)c4c(oc3=O)CCCCCC4)C3CC3)c2)c1 | 0.08 | – | > 30000
